Source: PubChem (several laboratories)
tolC growth inh = blocks growth of E. coli BW25113 tolC mutant | OD615 | growth inhibition, % at 10 µM (by protocol) | 65,000 tested, 2.2% active;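 active means growth inhibition at or above a cutoff equal to the mean over every tested compound plus 3 SD, cut at about 60% in these data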;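 further: growth measured after 20 h incubation at 37 °C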
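Doses: one dose of 10 µM final / Material: E. coli BW25113 ΔtolC::kan, tolC deletion mutant strain / Buffer or medium: LB with kanamycin 50 µg/mL / Evaluation: percent growth inhibition / Detection: optical density read at 615 nm / Incubation: 37 °C, 20 h exposure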
FAK inh = FAK (human) kinase inhibition; Q05397; biochemical FAK kinase activity assay; inhibition, %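 (tested at 7 µM)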; 97,000 tested, 0.84% active; AID 727;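 further: 0% = DMSO and 100% = reference compound high control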
Pyk2 oligo antag = Pyk2 (human) oligomerization antagonism | Q293 cells, Pyk2 FERM NanoBiT luminescence; stronger effect = lower value | z-score (the deposit names both 25 µM and 10 µM) | 99,000 tested, 0.83% active;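 active means Z-score of -3 or lower, scaled per plate to the spread of control and sample wells; inactive means z-score above -3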;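 further: negative z-score means lost luminescence so less FERM oligomerization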
PostGolgi yeast = growth inhibition of a yeast mutant, post-Golgi transport screen. post-Golgi transport phenotypic cell assay. AID 739. 98,000 tested, 0.9% active. inhibition, % at 10 µM; in the data active means inhibition above about 30%;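 further: yeast cells grown in 1536-well plates; yeast grown about 18 h at 30C before absorbance read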
Candida biofilm = kills Candida albicans biofilms; C. albicans biofilm + clotrimazole, Alamar Blue; inhibition, % at 6 µM; 85,000 tested, 0.14% active; AID 834;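 active means inhibition above 20%; inactive means inhibition below 20%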;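 further: preformed 24 hr biofilms exposed to compound for 48 hr; 0% = biofilm without compound and 100% = blank killed by clotrimazole plus chlorhexidine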
PostGolgi ctrl = yeast control strain growth, post-Golgi counter-screen. efflux-deficient yeast background strain, growth absorbance A615, 16 h. inhibition, % at 10 µM. 98,000 tested, 5% active. AID 738; in the data active means inhibition above about 30%
FAK inh confirm = FAK (human) inhibition confirmed. FAK kinase biochemical inhibition assay. 750 tested, 28% active. shares compounds with FAK inh. inhibition, % at 7 µM
The depositor's hits bear a star; . = no result given. Most compounds without a hit are left out; they make up all but 6.9% or so of the library. Unless noted, no stated cut-off is given here; in the data, active means inhibition above about 19%; inactive means the rest.

SMILES	tolC growth inh	FAK inh	Pyk2 oligo antag	PostGolgi yeast	Candida biofilm	PostGolgi ctrl	FAK inh confirm
CCCCN1CC(O)=C(c2nc(-c3ccc(Cl)cc3)cs2)C1=N	.	31.5*	-0.53	-4.4	6.1	9.9	12.1
CCOc1ccc2c3c(c(=O)oc2c1OCC)CCCC3	.	2.0	-0.67	-6.2	6.5	14.9	.
CCCCC(=O)c1ccc(O)cc1O	.	4.3	0.21	.	5.0	.	.
COc1ccc2c3c(cccc13)NN=C2C	0.2	84.1*	.	.	-3.6	.	14.8
O=C(N/N=C/c1cccc(F)c1)c1cc(-c2ccco2)nc2ccccc12	.	68.0*	1.06	-3.2	.	-2.1	35.8*
Cc1ccc(CNC2=NCCCCC2)n1C	-14.4	-2.8	0.63	-7.6	5.8	-2.1	.
Cc1ccc2nc(-c3ccc(NC(=O)CSc4ccccc4)cc3)[nH]c2c1	.	31.7*	0.06	-6.2	.	3.0	12.5
Cc1nc(SCC(=O)NCc2ccc3c(c2)OCO3)c(C#N)c2c1CCCC2	26.6	1.0	-1.56	7.7	6.5	9.1	.
Cc1ccc(C(=O)NNC(=O)CSc2nnc3c(n2)[nH]c2ccc(F)cc23)cc1	.	69.2*	-0.06	-7.6	.	2.6	38.8*
Cc1ccc(NC(=O)CSc2nc3ccccc3c3nc(CCc4c(C)n[nH]c4C)nn23)cc1F	.	21.1*	0.57	1.4	2.6	4.8	11.5
CCOc1ccc(-n2c(C)nc3c(cnn3-c3ccc(Cl)cc3)c2=O)cc1	-13.6	-4.0	1.45	10.4	.	13.5	.
CCOC(=O)c1cccc(NS(=O)(=O)c2c(C)[nH]c(=O)[nH]c2=O)c1	-14.7	21.3*	1.94	-6.3	-1.0	2.2	3.9
CCn1c(=O)c2c(cnn2C)c2ccccc21	4.3	32.0*	-0.39	-5.3	.	3.9	11.7
O=C(NCCc1c[nH]c2ccccc12)C1CCN(c2nnc(N3CCCC3=O)s2)CC1	2.1	36.0*	-0.85	-5.0	4.4	6.5	31.1*
O=C(CCNS(=O)(=O)c1ccc2c(c1)CCC(=O)N2)NCc1ccc2c(c1)OCO2	-9.5	1.4	0.42	0.9	2.2	9.0	.
CCCn1c(=O)c(Cc2ccccc2)c(O)c2ccccc21	19.7	.	-0.22	-2.8	1.8	7.1	.
CCOC(=O)c1sc(C)nc1C1CCN(C(=O)OCC)CC1	-5.0	-3.1	0.91	10.8	0.8	15.5	.
O=C1c2ccccc2C(=O)N1OCc1cccc(Cl)c1	.	1.9	0.67	28.1	-3.7	1.9	.
Cc1nn(C)cc1/C=C1\SC(=S)NC1=O	.	-0.8	1.26	-1.9	.	-1.4	.
CCc1c(C)nc(SCCOc2ccc(OC(C)C)cc2)[nH]c1=O	46.1	0.9	0.25	6.2	4.3	26.2	.
CCc1nc(NCc2cccnc2)c2oc3ccccc3c2n1	.	20.2*	-1.6	-1.6	3.9	5.5	5.4
COc1ccc(-c2cn3c(C)c(C(=O)NC(C)(C)C)sc3n2)cc1	6.5	.	.	.	4.7	.	.
CCOC(=O)N1CCN(c2c(NCCCN(CC)Cc3ccccc3)c(=O)c2=O)CC1	-10.5	-3.0	0.77	-5.1	11.4	5.2	.
CCOC(=O)N1CCN(c2nc(=S)n(-c3ccccc3)c(C)c2C(C)=O)CC1	-11.8	2.1	0.91	1.1	4.4	-9.9	.
Cc1cccc(C)c1NC(=S)N1CCC(N(C)CC2CCCO2)CC1 (centres undefined)	.	3.6	0.61	4.8	4.0	3.6	.
SMILES	tolC growth inh	FAK inh	Pyk2 oligo antag	PostGolgi yeast	Candida biofilm	PostGolgi ctrl	FAK inh confirm
CCc1ccc(OCC(=O)Nc2ccc(-c3nc4ccccc4o3)c(O)c2)cc1	4.7	29.7*	0.36	-3.0	2.8	-3.1	21.4*
Clc1ccc(Cn2ncc3c(N4CCCC4)ncnc32)cc1	26.4	-1.3	-0.88	-8.7	2.3	12.0	.
CCCCC(=O)Nc1cccc(-c2nc3ncccc3o2)c1	25.7	-0.2	0.32	17.1	6.6	14.5	.
O=C(NNC(=O)c1cc2cc3ccccc3nc2s1)c1ccc(F)cc1	.	25.9*	0.52	19.3	.	0.6	2.6
O=c1cc(CSc2nnc(-c3cccs3)n2Cc2ccccc2)nc2sc3ccccc3n12	45.2	31.0*	-0.97	1.8	6.6	26.1	4.0
O=C(NNC(=O)c1cc2cc3ccccc3nc2s1)c1cccc(Cl)c1	.	30.3*	0.44	3.9	.	-6.8	4.8
COc1ccc(-c2nnc(SC(C)C(=O)Nc3nccs3)n2-c2ccccc2)cc1OC (centres undefined)	24.0	49.2*	-0.55	-9.7	-2.1	2.2	-1.7
COCCOC(=O)c1c(C)oc2ccc(NS(=O)(=O)c3ccccc3)cc12	35.0	1.7	-0.88	-6.0	3.4	14.1	.
Cc1ccccc1Cn1nnc(-c2ccc3c(c2)OCO3)n1	.	0.0	-2.01	.	7.6	.	.
CCOC(=O)c1cccc(NS(=O)(=O)c2ccc(NC(C)=O)cc2)c1	.	2.0	-0.88	-1.1	5.6	1.8	.
Cc1ccccc1OCC(=O)NNC(=O)c1ccc(-c2ccccc2)cc1	.	20.4*	1.36	2.2	.	-2.5	3.2
COc1ccc(N2C(=O)CC(NCc3ccc(F)cc3)C2=O)cc1 (centres undefined)	.	-0.8	0.51	.	9.6	.	.
Cc1c(/C(Cc2ccccc2)=N/O)c2ccccc2n1C	.	0.5	-1.14	.	7.0	.	.
O=C(N/N=C/C=C/c1ccc([N+](=O)[O-])cc1)c1cccs1	.	55.9*	-0.06	-4.0	.	3.1	21.4*
CCCCn1c2nc3ccccc3nc2c2c(=O)n(CC(C)C)cnc21	12.1	.	.	.	-0.2	.	.
Clc1ccc(Br)cc1-c1nc(-c2ccncc2)no1	-3.0	27.8*	0.01	4.9	0.0	2.8	6.3
O=C(CCNS(=O)(=O)c1cccs1)Nc1nccs1	3.3	83.2*	-0.22	0.1	1.6	0.9	-0.6
Cc1ccc(S(=O)(=O)c2cc3c(=O)n4cccc(C)c4nc3n(Cc3ccco3)c2=N)cc1C	3.7	.	.	.	-4.7	.	.
COc1cccc(CN2CC(O)=C(c3nc(-c4ccc(Cl)cc4)cs3)C2=N)c1	.	31.7*	-1.18	4.7	.	-0.6	25.6*
c1ccc(-c2nccc(-c3ccc(-n4cnc5ccccc54)cc3)n2)cc1	.	86.0*	-0.19	3.6	5.7	10.3	80.7*
CC1=NN(C(N)=S)C(=O)C1N=Nc1ccc(C)cc1C (centres undefined)	.	-2.5	.	6.3	.	27.1	.
COc1ccccc1-c1noc(-c2ccccc2)n1	12.4	-4.2	-0.62	4.6	-4.1	11.4	.
COc1ccc(-n2c(=O)[nH]cc(C(=O)Nc3ccccc3)c2=O)cc1	.	0.3	.	-5.1	2.1	1.8	.
O=[N+]([O-])c1ccccc1NCCNc1ncc(C(F)(F)F)cc1Cl	.	-2.9	-1.1	0.3	.	14.2	.
CCCCc1nc2n[nH]c(N)c2c2c1CCC2	17.5	19.9*	-1.08	-5.1	6.9	7.7	4.7
CC(C)Cc1nc2n[nH]c(N)c2c2c1CCC2	5.9	19.0*	0.43	1.8	4.0	17.2	8.0
